Measured values published in ChEMBL document CHEMBL1121642, “Synthesis and antiherpetic activity of some 4-[(aryloxy)alkyl]pyrazoles” (1981).
In brackets after ≈: the same amount, converted by molar mass. Values belong to the compound of their own block, whether it stands above or below them. Activity calls are given as the source filed them. The calls are words filed in the database; no cut-off is given here.

Key:
Human alphaherpesvirus 2 [1] = assay: Tested in vitro for minimum inhibitory activity against Herpes simplex virus type -2 (HSV-2); type: functional
Mus musculus [2] = organism: Mus musculus; assay: Effect on the survival rate of mice infected intravaginally with Herpes simplex virus type -2 (HSV-2) at 5% dosage twice in a day; type: functional
Method in brief: (§1)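 Mice infected intravaginally with a tampon (dental pellet) saturated with HSV suspension. Aqueous drug solution given intravaginally b.i.d. on cotton tampons, starting 4 h postinfection. Each tampon stayed in 24 h, was re-moistened with 0.02 mL drug 6 h after insertion, and was replaced daily. Deaths were recorded daily to 14 days. Read-out: % survival and average survival time, with survivors scored >14 days.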

Mus musculus [3] = organism: Mus musculus; assay: Effect on the survival rate of mice infected intravaginally with Herpes simplex virus type -2 (HSV-2) at 1.25% dosage twice in a day; type: functional; method in brief: as §1
Mus musculus [4] = organism: Mus musculus; assay: Effect on the survival rate of mice infected intravaginally with Herpes simplex virus type -2 (HSV-2) at 2.5% dosage twice in a day; type: functional; method in brief: as §1
Human alphaherpesvirus 2 [5] = assay: Tested in vitro for minimum inhibitory activity against Herpes simplex virus type -2 (HSV-2); Inactive; type: functional, organism-based
Mus musculus [6] = organism: Mus musculus; assay: Number of mice recovered from virus infected with Herpes simplex virus type-2 at 2.5% dosage twice in 1st day out of 10 mice sampled; type: functional
Method in brief: (§2)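 Mice were infected intravaginally with HSV-2 Curtis strain. Starting 4 h postinfection, they were treated intravaginally with cotton tampons saturated with 10, 5, 2.5 or 1.25% drug solution, replaced daily, plus 0.02 mL added 6 h later. Vaginal washings with 1.5 mL M-199 were taken each morning on days 1–7, frozen at −70 °C and assayed in BSC-1 cells. Read-out: mice with recoverable virus/mice sampled.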

Mus musculus [7] = organism: Mus musculus; assay: Number of mice recovered from virus infected with Herpes simplex virus type-2 at 1.25% dosage twice in 7 th day out of 10 mice sampled; type: functional; method in brief: as §2
Mus musculus [8] = organism: Mus musculus; assay: Number of mice recovered from virus infected with Herpes simplex virus type-2 at 1.25% dosage twice in 3 rd day out of 10 mice sampled; type: functional; method in brief: as §2
Mus musculus [9] = assay: Effect on the survival rate of mouse infected with herpes genitalis (HSV-2) administered intravaginally at 5% dosage twice in a day; type: functional
Method in brief: (§3)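 HSV-2 mouse genital model, infected intravaginally. Drug prepared in water + 1% gum tragacanth and given intravaginally b.i.d. via saturated cotton tampons, starting 4 h postinfection. Tampons were re-dosed with 0.02 mL 6 h after insertion and replaced daily. Test ended at day 14, with survivors assigned survival time >14 days. Read-out: % survival and average survival time.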

Mus musculus [10] = organism: Mus musculus; assay: Number of mice recovered from virus infected with Herpes simplex virus type-2 at 5% dosage twice in 7 th day out of 8 mice sampled; type: functional; method in brief: as §2
Mus musculus [11] = assay: Effect on the survival rate of mice iinfected with HSV-1 administered intravaginally at 2.5% dosage twice in a day; type: functional; method in brief: as §1
Mus musculus [12] = organism: Mus musculus; assay: Number of mice recovered from virus infected with Herpes simplex virus type-2 at 10% dosage twice in 7 th day out of 10 mice sampled; type: functional; method in brief: as §2
Mus musculus [13] = assay: Effect on the survival rate of mice infected with HSV-2 administered intravaginally at 2.5% dosage twice in a day; type: functional; method in brief: as §1
Mus musculus [14] = organism: Mus musculus; assay: Number of mice recovered from virus infected with Herpes simplex virus type-2 at 10% dosage twice in 3 rd day out of 10 mice sampled; type: functional; method in brief: as §2
Mus musculus [15] = assay: Effect on the survival rate of mice iinfected with HSV-1 administered intravaginally at 1.25% dosage twice in a day; type: functional; method in brief: as §1
Mus musculus [16] = assay: Effect on the survival rate of mouse infected with herpes genitalis (HSV-2) administered intravaginally at 2% dosage twice in a day; type: functional; method in brief: as §3
Mus musculus [17] = organism: Mus musculus; assay: Number of mice recovered from virus infected with Herpes simplex virus type-2 at 5% dosage twice in 3 rd day out of 10 mice sampled; type: functional; method in brief: as §2
Mus musculus [18] = organism: Mus musculus; assay: Number of mice recovered from virus infected with Herpes simplex virus type-2 at 2.5% dosage twice in 6 th day out of 10 mice sampled; type: functional; method in brief: as §2
Mus musculus [19] = organism: Mus musculus; assay: Number of mice recovered from virus infected with Herpes simplex virus type-2 at 10% dosage twice in 1st day out of 10 mice sampled; type: functional; method in brief: as §2
Mus musculus [20] = organism: Mus musculus; assay: Number of mice recovered from virus infected with Herpes simplex virus type-2 at 2.5% dosage twice in 3 rd day out of 10 mice sampled; type: functional; method in brief: as §2
Mus musculus [21] = organism: Mus musculus; assay: Number of mice recovered from virus infected with Herpes simplex virus type-2 at 2.5% dosage twice in 4 th day out of 10 mice sampled; type: functional; method in brief: as §2
Mus musculus [22] = assay: Effect on the survival rate of mice infected with HSV-2 administered intravaginally at 10% dosage twice in a day; type: functional; method in brief: as §1
Mus musculus [23] = assay: Effect on the survival rate of mice infected with HSV-1 administered intravaginally at 1.25% dosage twice in a day; type: functional; method in brief: as §1
Mus musculus [24] = assay: Effect on the survival rate of mice infected with HSV-2 administered intravaginally at 5% dosage twice in a day; type: functional; method in brief: as §1
Mus musculus [25] = organism: Mus musculus; assay: Number of mice recovered from virus infected with Herpes simplex virus type-2 at 10% dosage twice in 2 nd day out of 10 mice sampled; type: functional; method in brief: as §2
Mus musculus [26] = organism: Mus musculus; assay: Number of mice recovered from virus infected with Herpes simplex virus type-2 at 10% dosage twice in 6 th day out of 10 mice sampled; type: functional; method in brief: as §2
Mus musculus [27] = organism: Mus musculus; assay: Number of mice recovered from virus infected with Herpes simplex virus type-2 at 5% dosage twice in 1 st day out of 10 mice sampled; type: functional; method in brief: as §2
Mus musculus [28] = organism: Mus musculus; assay: Number of mice recovered from virus infected with Herpes simplex virus type-2 at 5% dosage twice in 2 nd day out of 10 mice sampled; type: functional; method in brief: as §2
Mus musculus [29] = assay: Effect on the survival rate of mice infected with HSV-2 administered intravaginally at 1.25% dosage twice in a day; type: functional; method in brief: as §1
Mus musculus [30] = organism: Mus musculus; assay: Number of mice recovered from virus infected with Herpes simplex virus type-2 at 2.5% dosage twice in 2 nd day out of 10 mice sampled; type: functional; method in brief: as §2
Mus musculus [31] = organism: Mus musculus; assay: Number of mice recovered from virus infected with Herpes simplex virus type-2 at 5% dosage twice in 6 th day out of 8 mice sampled; type: functional; method in brief: as §2
Mus musculus [32] = organism: Mus musculus; assay: Number of mice recovered from virus infected with Herpes simplex virus type-2 at 2.5% dosage twice in 7 th day out of 8 mice sampled; type: functional; method in brief: as §2
Mus musculus [33] = organism: Mus musculus; assay: Number of mice recovered from virus infected with Herpes simplex virus type-2 at 5% dosage twice in 4 th day out of 10 mice sampled; type: functional; method in brief: as §2
Mus musculus [34] = assay: Effect on the survival rate of mice infected with HSV-1 administered intravaginally at 10% dosage twice in a day; type: functional; method in brief: as §1
Mus musculus [35] = organism: Mus musculus; assay: Number of mice recovered from virus infected with Herpes simplex virus type-2 at 10% dosage twice in 4 th day out of 10 mice sampled; type: functional; method in brief: as §2
Mus musculus [36] = assay: Effect on the survival rate of mice infected with HSV-1 administered intravaginally at 2.5% dosage twice in a day; type: functional; method in brief: as §1
Mus musculus [37] = assay: Effect on the survival rate of mouse infected with herpes genitalis (HSV-2) administered intravaginally at 5% twice in a day; type: functional
Mus musculus [38] = assay: Effect on the survival rate of mice infected with HSV-1 administered intravaginally at 5% dosage twice in a day; type: functional; method in brief: as §1
Mus musculus [39] = organism: Mus musculus; assay: Number of mice recovered from virus infected with Herpes simplex virus type-2 at 1.25% dosage twice in 4 th day out of 10 mice sampled; type: functional; method in brief: as §2
Mus musculus [40] = organism: Mus musculus; assay: Number of mice recovered from virus infected with Herpes simplex virus type-2 at 1.25% dosage twice in 1st day out of 10 mice sampled; type: functional; method in brief: as §2
Mus musculus [41] = organism: Mus musculus; assay: Number of mice recovered from virus infected with Herpes simplex virus type-2 at 1.25% dosage twice in 2 nd day out of 10 mice sampled; type: functional; method in brief: as §2

Compound: CCc1n[nH]c(CC)c1CCCCCCOc1ccc(OC)cc1Cl
Average survival (Mus musculus [2]): >11 days | Survival (Mus musculus [2]): 60% | Average survival (Mus musculus [3]): >10 days | Survival (Mus musculus [3]): 30% | MIC (Human alphaherpesvirus 2 [1]): 6 µg/mL (≈ 16.4 µM) | Average survival (Mus musculus [4]): >11 days | Survival (Mus musculus [4]): 40%

Compound: CCc1n[nH]c(CC)c1CCCCOc1ccc(OC)cc1Cl
MIC (Human alphaherpesvirus 2 [1]): 6 µg/mL (≈ 17.8 µM)

Compound: COc1ccc(OCCCCCCc2c(-c3ccccc3)n[nH]c2-c2ccccc2)c(Cl)c1
MIC (Human alphaherpesvirus 2 [1]): 3 µg/mL (≈ 6.51 µM)

Compound: CCc1n[nH]c(CC)c1CCCCCCOc1ccc(OC)cc1Cl.CS(=O)(=O)O
No. of mice receovered (Mus musculus [6]): 0 | No. of mice receovered (Mus musculus [7]): 0 | No. of mice receovered (Mus musculus [8]): 0 | Average survival (Mus musculus [9]): >13 days | No. of mice receovered (Mus musculus [10]): 0 | Survival (Mus musculus [11]): 40% | No. of mice receovered (Mus musculus [12]): 0 | Average survival (Mus musculus [13]): >12 days | Survival (Mus musculus [13]): 70% | No. of mice receovered (Mus musculus [14]): 0 | Survival (Mus musculus [15]): 30% | Average survival (Mus musculus [16]): >11 days | Survival (Mus musculus [16]): 60% | No. of mice receovered (Mus musculus [17]): 0 | No. of mice receovered (Mus musculus [18]): 0 | No. of mice receovered (Mus musculus [19]): 0 | No. of mice receovered (Mus musculus [20]): 0 | No. of mice receovered (Mus musculus [21]): 0 | Average survival (Mus musculus [22]): >13 days | Survival (Mus musculus [22]): 90% | Average survival (Mus musculus [23]): >10 days | Average survival (Mus musculus [24]): >13 days | Survival (Mus musculus [24]): 90% | No. of mice receovered (Mus musculus [25]): 0 | No. of mice receovered (Mus musculus [26]): 0 | No. of mice receovered (Mus musculus [27]): 1 | No. of mice receovered (Mus musculus [28]): 0 | Average survival (Mus musculus [29]): >10 days | Survival (Mus musculus [29]): 40% | No. of mice receovered (Mus musculus [30]): 1 | No. of mice receovered (Mus musculus [31]): 0 | No. of mice receovered (Mus musculus [32]): 0 | No. of mice receovered (Mus musculus [33]): 0 | Average survival (Mus musculus [34]): >13 days | Survival (Mus musculus [34]): 70% | No. of mice receovered (Mus musculus [35]): 0 | Average survival (Mus musculus [36]): >11 days | Survival (Mus musculus [37]): 80% | Average survival (Mus musculus [38]): >12 days | Survival (Mus musculus [38]): 60% | No. of mice receovered (Mus musculus [39]): 0 | No. of mice receovered (Mus musculus [40]): 0 | No. of mice receovered (Mus musculus [41]): 1

Compound: CCc1nn(C(=O)CCCN2CCOCC2)c(CC)c1CCCCCCOc1ccc(OC)cc1Cl
MIC (Human alphaherpesvirus 2 [1]): 3 µg/mL (≈ 5.77 µM)

Second part, the compound after the results:

MIC (Human alphaherpesvirus 2 [1]): 3 µg/mL (≈ 8.91 µM)
Compound: COc1ccc(OCCCCCCc2c(C)n[nH]c2C)c(Cl)c1

MIC (Human alphaherpesvirus 2 [5]): inactive
Compound: CCc1nn(CC(=O)O)c(CC)c1CCCCCCOc1ccc(OC)cc1Cl

MIC (Human alphaherpesvirus 2 [1]): 0.7 µg/mL (≈ 1.99 µM)
Compound: COc1ccc(OCCCCCCc2c(C)nn(C)c2C)c(Cl)c1
